As a reminder, the IC50 is the concentration needed to halve the response being measured.

The results in this text go back to ChEMBL document CHEMBL1130404, “Synthesis and evaluation of polycyclic pyrazolo[3,4-d]pyrimidines as PDE1 and PDE5 cGMP phosphodiesterase inhibitors” (J Med Chem, 1997).

In assay [1] the target is cGMP-specific 3',5'-cyclic phosphodiesterase (Bos taurus, UniProt Q28156). The assay can be described thus: Inhibition of phosphodiesterase 5 from bovine lung. Summed up:
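Purified bovine lung enzyme in 50 mM Tris-HCl (pH 7.5), 2 mM MgCl2, 0.1 mg/mL BSA with 1 μM [3H]cGMP as substrate, incubated 30 min at 30 °C. IC50 derived from percent inhibition plotted against log molar concentration; run in duplicate, mean of two reported.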

In assay [2] the target is 3',5'-cyclic-nucleotide phosphodiesterase (Bos taurus, UniProt A0A3Q1M1E8). In words: Inhibition of Phosphodiesterase 3 from bovine heart. The procedure, abridged: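 Enzymes purified from bovine heart (PDE3) or canine kidney (PDE4); 1 μM [3H]cAMP substrate, 50 mM Tris-HCl pH 7.5, 2 mM MgCl2, 0.1 mg/mL BSA, 30 min at 30 °C. IC50 taken from % inhibition vs log molar concentration; duplicates, mean reported.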
Sequence of 3',5'-cyclic-nucleotide phosphodiesterase (A0A3Q1M1E8 1-1126): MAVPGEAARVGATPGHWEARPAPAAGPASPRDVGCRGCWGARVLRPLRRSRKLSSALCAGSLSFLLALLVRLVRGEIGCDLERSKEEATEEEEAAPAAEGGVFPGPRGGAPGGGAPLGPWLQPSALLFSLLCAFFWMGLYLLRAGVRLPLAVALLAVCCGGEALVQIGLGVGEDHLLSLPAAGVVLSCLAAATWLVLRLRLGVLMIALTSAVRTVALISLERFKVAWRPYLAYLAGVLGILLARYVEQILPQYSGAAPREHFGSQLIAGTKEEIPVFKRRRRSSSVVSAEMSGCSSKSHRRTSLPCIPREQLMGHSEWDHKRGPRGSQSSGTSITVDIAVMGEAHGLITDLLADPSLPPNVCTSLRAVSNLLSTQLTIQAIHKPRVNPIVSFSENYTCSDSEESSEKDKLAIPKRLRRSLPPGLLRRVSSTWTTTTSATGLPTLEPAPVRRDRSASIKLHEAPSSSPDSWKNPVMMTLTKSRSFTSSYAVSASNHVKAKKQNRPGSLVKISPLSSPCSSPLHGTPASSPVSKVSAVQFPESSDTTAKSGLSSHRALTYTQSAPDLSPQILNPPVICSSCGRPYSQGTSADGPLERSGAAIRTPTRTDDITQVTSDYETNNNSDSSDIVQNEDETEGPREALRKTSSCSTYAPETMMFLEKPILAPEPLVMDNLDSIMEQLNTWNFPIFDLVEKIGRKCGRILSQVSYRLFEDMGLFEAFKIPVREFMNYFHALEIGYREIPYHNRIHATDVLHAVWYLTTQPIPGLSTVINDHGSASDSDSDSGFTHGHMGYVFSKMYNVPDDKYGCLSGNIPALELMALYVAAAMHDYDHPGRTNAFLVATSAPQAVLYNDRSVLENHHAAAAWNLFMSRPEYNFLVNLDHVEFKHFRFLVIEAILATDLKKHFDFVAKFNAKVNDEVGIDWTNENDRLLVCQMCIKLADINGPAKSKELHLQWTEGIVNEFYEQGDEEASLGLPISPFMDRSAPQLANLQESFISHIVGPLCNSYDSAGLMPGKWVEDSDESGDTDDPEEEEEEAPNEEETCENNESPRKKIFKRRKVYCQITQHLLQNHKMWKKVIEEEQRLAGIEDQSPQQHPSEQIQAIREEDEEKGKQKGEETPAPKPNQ

The target of the next assay is Phosphodiesterase 1 (Bos taurus, UniProt Q01061+P14100). The assay can be described thus: Inhibition of phosphodiesterases PDE1 from bovine aorta. The assay is classed as protein assay. The procedure, abridged:
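Bovine aorta enzyme; 50 mM Tris-HCl pH 7.5, 2 mM MgCl2, 0.1 mg/mL BSA, 1 mM CaCl2, 0.1 μM calmodulin, 1 μM [3H]cGMP substrate; 30 min at 30 °C. IC50 read from % inhibition vs log molar concentration curve; duplicates, mean reported.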

For assay [3], the system named is Rattus norvegicus. In words: Antihypertensive activity in spontaneously hypertensive rats at 10 mg/kg administered orally. The assay is classed as functional. Conditions: route oral. The procedure, abridged:
(§1)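 Spontaneously hypertensive rats dosed orally with aqueous solution or suspension in 0.4% methylcellulose vehicle. Value is peak change in mean arterial pressure relative to a vehicle-treated control group.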

The test system of assay [4] is Rattus norvegicus. In words: Antihypertensive activity in spontaneously hypertensive rats at 25 mg/kg administered orally. It is filed as functional. The following applies: route oral. Summed up: as §1
Assay [5] concerns the target T1, cGMP-dependent 3',5'-cyclic phosphodiesterase (Bos taurus, UniProt P14099).
T1 sequence (P14099 whole entry): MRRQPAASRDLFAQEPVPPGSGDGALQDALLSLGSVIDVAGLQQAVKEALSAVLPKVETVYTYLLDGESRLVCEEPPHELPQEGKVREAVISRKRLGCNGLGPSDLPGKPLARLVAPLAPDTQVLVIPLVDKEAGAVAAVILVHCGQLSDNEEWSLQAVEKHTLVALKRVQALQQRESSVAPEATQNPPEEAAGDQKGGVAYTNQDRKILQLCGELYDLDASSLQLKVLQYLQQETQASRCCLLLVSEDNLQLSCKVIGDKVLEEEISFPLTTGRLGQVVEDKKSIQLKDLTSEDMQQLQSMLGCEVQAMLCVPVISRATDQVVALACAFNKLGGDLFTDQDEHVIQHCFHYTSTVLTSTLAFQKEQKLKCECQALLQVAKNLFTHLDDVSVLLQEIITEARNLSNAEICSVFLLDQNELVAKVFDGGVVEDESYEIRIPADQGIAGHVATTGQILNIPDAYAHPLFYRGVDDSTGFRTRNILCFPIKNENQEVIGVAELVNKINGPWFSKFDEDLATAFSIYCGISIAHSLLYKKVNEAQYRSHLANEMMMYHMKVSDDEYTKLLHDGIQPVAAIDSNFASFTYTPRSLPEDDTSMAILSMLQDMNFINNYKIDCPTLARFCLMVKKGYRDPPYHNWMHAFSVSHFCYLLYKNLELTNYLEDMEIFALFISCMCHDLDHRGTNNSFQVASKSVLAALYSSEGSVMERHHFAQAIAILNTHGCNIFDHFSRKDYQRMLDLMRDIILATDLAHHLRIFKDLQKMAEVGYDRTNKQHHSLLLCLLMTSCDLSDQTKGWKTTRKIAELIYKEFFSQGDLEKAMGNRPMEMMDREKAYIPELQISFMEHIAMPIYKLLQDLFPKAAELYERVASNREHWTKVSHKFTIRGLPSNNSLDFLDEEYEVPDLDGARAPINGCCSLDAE
The assay can be described thus: Inhibition of Phosphodiesterase 2 from bovine adrenal cortex. Summed up: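 Recombinant bovine adrenal cortex enzyme; [3H]cAMP substrate in 50 mM Tris-HCl pH 7.5, 2 mM MgCl2, 0.1 mg/mL BSA, mixture also holding 5 μM cGMP; 30 min, 30 °C. IC50 from inhibition vs log molar concentration curve; duplicate determinations averaged.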

For assay [6], the target named is Phosphodiesterase 4 (Canis familiaris). In words: Inhibition of phosphodiesterase PDE4 from canine kidney.

Take `Cc1n[nH]c2c1C(=O)N(C)C1=N[C@@H]3CCC[C@@H]3N12`: the IC50 in assay [1] was 2900 nM; in assay [2] it was over 100000 nM; on Phosphodiesterase 1, 18000 nM. Moreover, in the assay with Rattus norvegicus [3], the “Delta mmHg” value is -7.
For `CN1C(=O)c2c(nn(Cc3ccccc3)c2-c2ccccc2)N2C1=N[C@@H]1CCC[C@@H]12`, in that order: 2100 nM, 55000 nM, 540 nM and 1.
Turning to `CN1C(=O)c2c(nn(C)c2Cc2ccccc2)N2C1=N[C@@H]1CCC[C@@H]12`, the IC50 in assay [1] worked out at 100 nM; in assay [2], 80000 nM; against Phosphodiesterase 1, 55 nM. In addition, the “Delta mmHg” value with Rattus norvegicus [3] (10 mg/kg) is listed as -26.
In the case of `Cc1nc2c(n1Cc1ccccc1)C(=O)N(C)C1=N[C@@H]3CCC[C@@H]3N12`, the “Delta mmHg” value with Rattus norvegicus [3] is reported as -28.
For `CN1C(=O)c2c(nn(C)c2Cc2ccccc2)N2CC(C)(C)N=C12`, the IC50 in assay [1] stood at 140 nM; in assay [2], 42000 nM; against Phosphodiesterase 1, 18 nM.
The corresponding values for `CN1C(=O)c2c(Cc3ccccc3)nn(C)c2N2C1=N[C@@H]1CCC[C@@H]12` (racemic) are 400 nM, 29000 nM and 850 nM.
`Cc1nn(Cc2ccccc2)c2c1C(=O)N(C)C1=N[C@@H]3CCC[C@@H]3N12`: the IC50 came out at 1000 nM in assay [1], 50000 nM in assay [2] and 2000 nM against Phosphodiesterase 1. Besides, the “Delta mmHg” value in the assay with Rattus norvegicus [3] is listed as -3.
`CN1C(=O)c2cnn(Cc3ccccc3)c2N2C1=N[C@@H]1CCC[C@@H]12` (racemic): the IC50 in assay [1] was found to be 3100 nM; in assay [2], 55000 nM; on Phosphodiesterase 1 it was 29000 nM. The “Delta mmHg” value in the assay with Rattus norvegicus [4] was -14.
In the case of `CN1C(=O)c2c(nn(C)c2Cc2ccccc2)N2CC3(CCCC3)N=C12`, the IC50 in assay [5] stood at 11000 nM; in assay [1] it was 75 nM; in assay [2], 55000 nM; at Phosphodiesterase 1, 60 nM; in assay [6], 230 nM. The “Delta mmHg” value in the assay on Rattus norvegicus [3] is -33.
Regarding `CN1C(=O)c2c(nn(C)c2Cc2ccccc2)N2C1=N[C@@H]1CCC[C@@H]12` (racemic), the IC50 is 140 nM in assay [1], 85000 nM in assay [2] and 160 nM at Phosphodiesterase 1. For the same compound, the “Delta mmHg” value in the assay on Rattus norvegicus [3] (10 mg/kg) was -18.
On to `CN1C(=O)c2c(Cc3ccccc3)n[nH]c2N2C1=N[C@@H]1CCC[C@@H]12` (racemic), for which the results for the IC50 (in assay [1]; in assay [2]; at Phosphodiesterase 1) were 190 nM, over 100000 nM and 1100 nM, respectively. Also, in the assay on Rattus norvegicus [4], the “Delta mmHg” value was -16.
For the compound `CC(C)[C@@H]1CN2C(=N1)N(C)C(=O)c1c2nn(C)c1Cc1ccccc1`, the IC50 turned out to be 100 nM in assay [1], 90000 nM in assay [2] and 20 nM against Phosphodiesterase 1.
